Experimental data taken from ChEMBL document CHEMBL1152541, “Staurosporine tethered peptide ligands that target cAMP-dependent protein kinase (PKA): optimization and selectivity profiling” (Bioorg Med Chem, 2009).
The source made the active and inactive calls. The rule behind the calls is not given here. *1 amine or outer side, *2 acyl side, *3 side chain or, on linkers, in order; H or OH if unused. Where a SMILES comes first, the peptide text is derived from it. Bridges are numbered along the chain shown (N, C = ends). [ ]: non-standard residue; d: D form. The star is where a group is joined. Staurosporine = CO[C@@H]1[C@H](N(C)*)C[C@H]2O[C@]1(C)n1c3ccccc3c3c4c(c5c6ccccc6n2c5c31)C(=O)NC4; Suc = O=C(CCC(=O)[*:2])[*:1]; Dap = NC[C@H](N)C(=O)O; βAla = NCCC(=O)O

Legend:
[1] = molecular target: High affinity nerve growth factor receptor (Homo sapiens) (UniProt P04629); test: Binding affinity to human TRKA at 500 nM by cell-based competition binding assay relative to control in presence of DTT
[2] = molecular target: MAP/microtubule affinity-regulating kinase 3 (Homo sapiens) (UniProt P27448); test: Binding affinity to human MARK3 at 500 nM by cell-based competition binding assay relative to control in presence of DTT
How it was run: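 Kinase binding profile from a commercial panel of 90 kinases, run as a competitive binding assay. The panel was screened under reducing conditions of 7.5 mM DTT. Signal was compared with the untreated control.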

[3] = molecular target: 3-phosphoinositide-dependent protein kinase 1 (Homo sapiens) (UniProt O15530); test: Ratio of compound to staurosporine binding affinity to PDK1 in presence of DTT
[4] = molecular target: T1, Serine/threonine-protein kinase PLK4 (Homo sapiens) (UniProt O00444); test: Binding affinity to human PLK4 at 200 nM by cell-based competition binding assay relative to control in presence of DTT
T1 sequence (whole entry): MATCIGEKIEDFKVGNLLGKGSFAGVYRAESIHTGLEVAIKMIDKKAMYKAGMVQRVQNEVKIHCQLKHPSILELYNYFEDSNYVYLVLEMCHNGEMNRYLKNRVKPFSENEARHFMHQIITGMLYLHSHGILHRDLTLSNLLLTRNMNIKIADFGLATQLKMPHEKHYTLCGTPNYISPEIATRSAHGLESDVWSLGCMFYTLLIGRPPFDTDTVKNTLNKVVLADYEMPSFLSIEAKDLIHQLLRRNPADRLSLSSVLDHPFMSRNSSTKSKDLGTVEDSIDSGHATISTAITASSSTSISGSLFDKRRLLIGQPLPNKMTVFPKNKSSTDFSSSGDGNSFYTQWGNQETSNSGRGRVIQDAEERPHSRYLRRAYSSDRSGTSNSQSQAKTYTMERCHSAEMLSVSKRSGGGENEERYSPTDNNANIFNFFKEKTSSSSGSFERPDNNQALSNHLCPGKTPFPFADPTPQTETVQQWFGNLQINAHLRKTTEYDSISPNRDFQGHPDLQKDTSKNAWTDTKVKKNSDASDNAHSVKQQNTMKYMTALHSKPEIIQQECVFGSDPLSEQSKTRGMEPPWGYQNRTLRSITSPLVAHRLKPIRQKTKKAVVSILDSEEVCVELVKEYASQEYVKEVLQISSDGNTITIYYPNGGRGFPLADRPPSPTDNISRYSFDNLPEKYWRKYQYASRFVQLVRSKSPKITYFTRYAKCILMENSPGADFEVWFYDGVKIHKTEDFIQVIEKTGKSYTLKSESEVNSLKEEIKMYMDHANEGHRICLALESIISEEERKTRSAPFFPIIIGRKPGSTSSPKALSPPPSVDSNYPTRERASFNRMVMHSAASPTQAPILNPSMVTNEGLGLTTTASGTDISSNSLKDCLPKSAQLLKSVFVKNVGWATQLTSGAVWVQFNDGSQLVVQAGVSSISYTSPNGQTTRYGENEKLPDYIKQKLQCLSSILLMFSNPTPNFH

[5] = molecular target: Serine/threonine-protein kinase B-raf (Homo sapiens) (UniProt P15056); test: Binding affinity to human BRAF at 200 nM by cell-based competition binding assay relative to control in presence of DTT
How it was run: (§1)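 Kinase binding profiling ran on a commercial (Ambit) competitive binding screen against a panel of 90 kinases. The screen used reducing conditions with 7.5 mM DTT. To withstand the DTT, the bivalent ligand was tested as its amide isostere, with the disulfide replaced. A staurosporine derivative carrying a 3 β-alanine linker was run as the reference compound.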

[6] = tested on: Mast/stem cell growth factor receptor Kit (Homo sapiens), P10721 [D816V]; test: Binding affinity to human KIT D816V mutant at 200 nM by cell-based competition binding assay relative to control in presence of DTT
How it was run: (§2)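 Competition binding screen (Ambit) across a panel of 90 kinases, scoring test ligand displacement of each kinase's binding relative to control. The screen ran under reducing conditions with 7.5 mM DTT.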

[7] = molecular target: Cyclin-dependent kinase 7 (Homo sapiens) (UniProt P50613); test: Binding affinity to human CDK7 at 200 nM by cell-based competition binding assay relative to control in presence of DTT; how it was run: as §1
[8] = molecular target: Serine/threonine-protein kinase PLK1 (Homo sapiens) (UniProt P53350); test: Binding affinity to human PLK1 at 200 nM by cell-based competition binding assay relative to control in presence of DTT
[9] = Inhibition of PKA assessed as [gamma-32P]ATP labeling of kemptide at 33 to 100 nM by liquid scintillation counting in presence of DTT
[10] = molecular target: Tyrosine-protein kinase JAK2 (Homo sapiens) (UniProt O60674); test: Binding affinity to human JAK2 kinase domain 2 at 200 nM by cell-based competition binding assay relative to control in presence of DTT; how it was run: as §2
[11] = molecular target: Dual specificity mitogen-activated protein kinase kinase 2 (Homo sapiens) (UniProt P36507); test: Binding affinity to human MEK2 at 200 nM by cell-based competition binding assay relative to control in presence of DTT
[12] = molecular target: Dual specificity mitogen-activated protein kinase kinase 2 (Homo sapiens) (UniProt P36507); test: Binding affinity to human MEK2 at 50 nM by cell-based competition binding assay relative to control in presence of DTT
[13] = molecular target: RAC-alpha serine/threonine-protein kinase (Homo sapiens) (UniProt P31749); test: Binding affinity to human AKT1 at 50 nM by cell-based competition binding assay relative to control in presence of DTT; how it was run: as §1
[14] = tested on: Epidermal growth factor receptor (Homo sapiens), P00533 [L858R]; test: Binding affinity to human EGFR L858R mutant at 50 nM by cell-based competition binding assay relative to control in presence of DTT
How it was run: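 Commercial (Ambit) competitive kinase-binding panel of 90 kinases measured the binding profile. Run under reducing conditions of 7.5 mM DTT. Binding is expressed relative to control.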

Dual specificity mitogen-activated protein kinase kinase 2 (Homo sapiens), sequence (P36507 whole entry): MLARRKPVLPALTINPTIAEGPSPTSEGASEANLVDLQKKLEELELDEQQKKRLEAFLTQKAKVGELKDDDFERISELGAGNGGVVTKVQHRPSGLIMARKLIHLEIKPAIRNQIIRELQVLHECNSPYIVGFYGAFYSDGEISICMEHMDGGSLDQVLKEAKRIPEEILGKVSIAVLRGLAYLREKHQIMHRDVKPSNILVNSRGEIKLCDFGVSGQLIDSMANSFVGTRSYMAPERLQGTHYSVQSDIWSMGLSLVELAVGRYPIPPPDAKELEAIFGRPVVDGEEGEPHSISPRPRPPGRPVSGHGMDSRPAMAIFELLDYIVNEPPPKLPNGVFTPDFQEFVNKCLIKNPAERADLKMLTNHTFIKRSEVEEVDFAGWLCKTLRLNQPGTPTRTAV
RAC-alpha serine/threonine-protein kinase (Homo sapiens), sequence (P31749 whole entry): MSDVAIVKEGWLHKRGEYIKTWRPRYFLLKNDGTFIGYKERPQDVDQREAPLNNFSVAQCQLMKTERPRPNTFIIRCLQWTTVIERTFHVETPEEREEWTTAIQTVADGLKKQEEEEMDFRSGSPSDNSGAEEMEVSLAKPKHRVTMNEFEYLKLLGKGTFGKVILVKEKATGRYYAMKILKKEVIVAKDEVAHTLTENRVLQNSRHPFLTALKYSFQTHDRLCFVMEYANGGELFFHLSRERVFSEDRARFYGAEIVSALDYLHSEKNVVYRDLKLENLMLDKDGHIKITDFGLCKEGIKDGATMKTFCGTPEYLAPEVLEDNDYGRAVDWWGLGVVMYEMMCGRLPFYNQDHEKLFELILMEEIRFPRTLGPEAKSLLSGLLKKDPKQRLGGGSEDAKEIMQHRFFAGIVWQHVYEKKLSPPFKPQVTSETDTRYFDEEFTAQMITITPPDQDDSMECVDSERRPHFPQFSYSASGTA
Serine/threonine-protein kinase B-raf (Homo sapiens), sequence (P15056 whole entry): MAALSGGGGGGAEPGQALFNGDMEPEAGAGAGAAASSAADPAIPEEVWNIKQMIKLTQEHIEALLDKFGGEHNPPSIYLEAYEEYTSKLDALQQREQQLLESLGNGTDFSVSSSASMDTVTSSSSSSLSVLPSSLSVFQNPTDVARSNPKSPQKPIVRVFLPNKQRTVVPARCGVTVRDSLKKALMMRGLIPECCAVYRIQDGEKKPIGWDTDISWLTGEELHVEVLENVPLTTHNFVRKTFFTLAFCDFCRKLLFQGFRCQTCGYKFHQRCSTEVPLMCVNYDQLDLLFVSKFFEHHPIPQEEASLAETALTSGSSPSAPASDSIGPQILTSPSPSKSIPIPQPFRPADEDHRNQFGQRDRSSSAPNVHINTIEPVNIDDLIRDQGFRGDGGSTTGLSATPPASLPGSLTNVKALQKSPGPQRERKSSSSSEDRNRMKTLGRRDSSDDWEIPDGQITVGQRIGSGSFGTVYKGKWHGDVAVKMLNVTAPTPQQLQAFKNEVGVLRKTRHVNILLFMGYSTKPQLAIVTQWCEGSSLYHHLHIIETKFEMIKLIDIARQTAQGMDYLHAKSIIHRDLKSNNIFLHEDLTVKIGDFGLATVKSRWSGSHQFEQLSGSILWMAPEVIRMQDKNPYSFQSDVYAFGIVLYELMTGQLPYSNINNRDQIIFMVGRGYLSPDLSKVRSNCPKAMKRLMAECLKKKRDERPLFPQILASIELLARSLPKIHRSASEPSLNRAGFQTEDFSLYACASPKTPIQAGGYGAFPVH
MAP/microtubule affinity-regulating kinase 3 (Homo sapiens), sequence (P27448 whole entry, looked up): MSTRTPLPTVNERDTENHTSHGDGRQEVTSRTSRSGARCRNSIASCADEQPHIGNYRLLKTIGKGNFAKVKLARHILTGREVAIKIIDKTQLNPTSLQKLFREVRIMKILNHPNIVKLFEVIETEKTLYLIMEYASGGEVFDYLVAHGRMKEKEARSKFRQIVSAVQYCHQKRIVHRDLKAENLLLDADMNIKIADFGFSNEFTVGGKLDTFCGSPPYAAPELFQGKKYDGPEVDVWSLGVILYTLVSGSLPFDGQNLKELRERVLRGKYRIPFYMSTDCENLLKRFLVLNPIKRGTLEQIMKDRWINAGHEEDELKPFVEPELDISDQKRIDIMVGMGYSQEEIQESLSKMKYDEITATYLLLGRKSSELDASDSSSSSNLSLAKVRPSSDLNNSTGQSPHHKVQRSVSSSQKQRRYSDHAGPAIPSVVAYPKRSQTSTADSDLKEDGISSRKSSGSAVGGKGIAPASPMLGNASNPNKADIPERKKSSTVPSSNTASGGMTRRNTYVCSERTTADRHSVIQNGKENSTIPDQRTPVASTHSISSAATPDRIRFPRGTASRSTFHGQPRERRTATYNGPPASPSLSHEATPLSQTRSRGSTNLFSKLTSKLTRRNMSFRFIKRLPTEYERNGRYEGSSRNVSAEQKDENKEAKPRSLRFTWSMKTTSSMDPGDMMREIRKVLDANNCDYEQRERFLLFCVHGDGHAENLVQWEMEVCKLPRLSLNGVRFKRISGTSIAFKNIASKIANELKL
Mast/stem cell growth factor receptor Kit (Homo sapiens), P10721 [D816V], sequence (P10721 whole entry D816V): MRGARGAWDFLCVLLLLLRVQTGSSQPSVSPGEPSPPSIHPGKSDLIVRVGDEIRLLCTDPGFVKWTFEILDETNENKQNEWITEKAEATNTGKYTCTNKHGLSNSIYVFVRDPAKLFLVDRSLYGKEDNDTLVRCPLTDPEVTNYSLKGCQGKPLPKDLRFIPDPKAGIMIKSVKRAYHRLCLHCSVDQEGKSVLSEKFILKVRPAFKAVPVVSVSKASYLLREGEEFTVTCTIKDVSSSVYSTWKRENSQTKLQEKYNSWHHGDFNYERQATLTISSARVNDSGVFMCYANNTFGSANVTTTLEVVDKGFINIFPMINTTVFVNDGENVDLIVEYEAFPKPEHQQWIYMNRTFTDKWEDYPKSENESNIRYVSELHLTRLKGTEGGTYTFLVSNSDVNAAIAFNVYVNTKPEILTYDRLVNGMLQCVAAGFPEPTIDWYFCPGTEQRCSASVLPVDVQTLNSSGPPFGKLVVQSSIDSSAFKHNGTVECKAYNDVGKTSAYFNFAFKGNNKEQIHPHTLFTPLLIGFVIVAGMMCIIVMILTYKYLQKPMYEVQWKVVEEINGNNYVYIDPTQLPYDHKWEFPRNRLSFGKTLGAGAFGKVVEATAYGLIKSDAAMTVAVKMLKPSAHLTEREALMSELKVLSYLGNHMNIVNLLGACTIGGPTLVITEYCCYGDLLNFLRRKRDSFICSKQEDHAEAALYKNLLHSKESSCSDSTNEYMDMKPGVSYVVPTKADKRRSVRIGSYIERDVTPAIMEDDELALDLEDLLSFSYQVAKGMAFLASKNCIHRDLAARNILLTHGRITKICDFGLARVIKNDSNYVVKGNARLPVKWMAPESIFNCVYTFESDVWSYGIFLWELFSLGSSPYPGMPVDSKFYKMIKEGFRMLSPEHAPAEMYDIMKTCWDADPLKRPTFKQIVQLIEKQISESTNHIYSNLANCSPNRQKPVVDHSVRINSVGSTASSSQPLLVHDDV
Tyrosine-protein kinase JAK2 (Homo sapiens), sequence (O60674 whole entry, the tested form may be a part): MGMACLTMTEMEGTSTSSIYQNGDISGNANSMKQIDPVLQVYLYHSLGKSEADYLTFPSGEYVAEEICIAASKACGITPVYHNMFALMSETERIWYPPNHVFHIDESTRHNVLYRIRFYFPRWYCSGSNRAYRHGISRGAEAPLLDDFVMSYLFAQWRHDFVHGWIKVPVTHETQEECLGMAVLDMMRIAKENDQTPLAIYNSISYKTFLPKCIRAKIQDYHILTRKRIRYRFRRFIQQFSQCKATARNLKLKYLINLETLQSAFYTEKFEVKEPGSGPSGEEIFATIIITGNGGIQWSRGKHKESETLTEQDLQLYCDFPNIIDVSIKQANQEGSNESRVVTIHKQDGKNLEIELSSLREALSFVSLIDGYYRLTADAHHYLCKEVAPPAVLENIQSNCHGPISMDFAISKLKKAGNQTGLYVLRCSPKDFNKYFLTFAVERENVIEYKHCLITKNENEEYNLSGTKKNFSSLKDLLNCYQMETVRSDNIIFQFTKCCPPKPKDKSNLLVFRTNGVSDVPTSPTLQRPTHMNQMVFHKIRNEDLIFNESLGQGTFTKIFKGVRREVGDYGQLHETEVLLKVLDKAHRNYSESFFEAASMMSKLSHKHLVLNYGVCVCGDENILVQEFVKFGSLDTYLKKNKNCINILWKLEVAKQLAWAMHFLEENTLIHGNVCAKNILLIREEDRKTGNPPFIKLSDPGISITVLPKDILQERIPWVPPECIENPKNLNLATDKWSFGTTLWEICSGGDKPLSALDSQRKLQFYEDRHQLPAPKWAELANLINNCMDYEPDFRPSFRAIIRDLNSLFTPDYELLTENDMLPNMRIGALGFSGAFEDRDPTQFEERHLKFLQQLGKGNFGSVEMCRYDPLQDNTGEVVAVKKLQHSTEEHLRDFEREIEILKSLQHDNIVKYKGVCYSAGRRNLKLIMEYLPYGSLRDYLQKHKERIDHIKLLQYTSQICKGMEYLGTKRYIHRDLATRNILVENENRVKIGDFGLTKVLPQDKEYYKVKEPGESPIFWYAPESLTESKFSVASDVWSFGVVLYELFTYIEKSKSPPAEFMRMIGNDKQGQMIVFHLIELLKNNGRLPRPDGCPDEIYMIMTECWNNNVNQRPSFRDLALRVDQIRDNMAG
3-phosphoinositide-dependent protein kinase 1 (Homo sapiens), sequence (O15530 whole entry, looked up): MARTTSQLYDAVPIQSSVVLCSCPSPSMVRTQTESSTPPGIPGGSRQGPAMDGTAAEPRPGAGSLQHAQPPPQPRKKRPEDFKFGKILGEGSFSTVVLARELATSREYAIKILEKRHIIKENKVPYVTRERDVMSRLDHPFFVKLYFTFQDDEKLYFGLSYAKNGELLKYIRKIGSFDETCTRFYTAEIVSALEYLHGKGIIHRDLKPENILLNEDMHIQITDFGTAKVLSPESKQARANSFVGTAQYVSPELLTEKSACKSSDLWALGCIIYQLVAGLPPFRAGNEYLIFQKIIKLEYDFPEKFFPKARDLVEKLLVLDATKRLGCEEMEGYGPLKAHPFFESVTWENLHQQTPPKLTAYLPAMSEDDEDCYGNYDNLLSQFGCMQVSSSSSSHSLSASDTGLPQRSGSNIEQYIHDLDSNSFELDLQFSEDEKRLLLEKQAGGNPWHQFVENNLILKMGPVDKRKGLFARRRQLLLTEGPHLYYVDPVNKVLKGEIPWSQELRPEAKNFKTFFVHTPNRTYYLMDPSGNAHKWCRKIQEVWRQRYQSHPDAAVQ

Row | Compound | Activity [1] [%] | Activity [2] [%] | Selectivity ratio [3] | Activity [4] [%] | Activity [5] [%] | Activity [6] [%] | Activity [7] [%] | Activity [8] [%] | inhibition [9] | Activity [10] [%] | Activity [11] [%] | Activity [12] [%] | Activity [13] [%] | Activity [14] [%]
1 | CO[C@@H]1[C@H](N(C)C(=O)CCC(=O)NCCC(=O)NCCC(=O)NCCC(N)=O)C[C@H]2O[C@]1(C)n1c3ccccc3c3c4c(c5c6ccccc6n2c5c31)C(=O)NC4 | 13 | 16 | 52 |  |  |  |  |  |  |  |  |  |  | 
2 | CO[C@@H]1[C@H](N(C)C(=O)CCC(=O)NCCC(=O)NCCC(=O)NCCC(=O)NCCC(=O)NCCC(=O)NCCC(=O)NCCC(=O)N[C@H]2CSSC[C@@H](C(=O)NCC(N)=O)NC(=O)CNC(=O)[C@H](Cc3ccccc3)NC(=O)[C@H](C(C)C)NC(=O)[C@H](CCCNC(=N)N)NC(=O)[C@H](Cc3ccccc3)NC(=O)[C@H](C(C)C)NC2=O)C[C@H]2O[C@]1(C)n1c3ccccc3c3c4c(c5c6ccccc6n2c5c31)C(=O)NC4 ({Staurosporine-Suc-βAla-βAla-βAla-βAla-βAla-βAla-βAla}-CVFRVFGCG-NH2; disulfide 1-8) |  |  |  | 4.9 | 100 | 0.65 | 74 | 95 | inactive | 4 | 100 |  |  | 
3 | CO[C@@H]1[C@H](N(C)C(=O)CCC(=O)NCCC(=O)NCCC(=O)NCCC(=O)NCCC(=O)NCCC(=O)NCCC(=O)NCCC(=O)N[C@H]2CNC(=O)C[C@@H](C(N)=O)NC(=O)CNC(=O)[C@H](Cc3ccccc3)NC(=O)[C@H](C(C)C)NC(=O)[C@H](CCCNC(=N)N)NC(=O)[C@H](Cc3ccccc3)NC(=O)[C@H](C(C)C)NC2=O)C[C@H]2O[C@]1(C)n1c3ccccc3c3c4c(c5c6ccccc6n2c5c31)C(=O)NC4 ({Staurosporine-Suc-βAla-βAla-βAla-βAla-βAla-βAla-βAla}-[Dap]VFRVFGD-NH2; lactam 1-8) |  |  |  |  |  |  |  |  | Active |  |  | 87 | 100 | 100
